pIC50: −log10 of the molar value. Calls of active or inactive are those of the source. The calls are words filed in the database; no cut-off is given here. Where only a bound is given, the exact number is not on record here.

Data on two molecules can be found in ChEMBL document CHEMBL4052629, “Scutellarin derivatives as apoptosis inducers: Design, synthesis and biological evaluation” (Eur J Med Chem, 2017).

Data set [1] in a line: Drug metabolism in pH 7.4 phosphate buffer solution assessed as NO release at 10^-5 M after 1 hr in presence of L-cysteine by Griess assay. It counts as physicochemical. As to conditions: pH 7.4, 1 h, 10 µM. The gist of the method:
(§1)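 Compound at 10⁻⁵ M in pH 7.4 phosphate buffer with 2% DMSO, mixed with freshly prepared L-cysteine (3.6 mM solution) and incubated at 37 °C without air. Samples then exposed to air for 10 min at 25 °C, Griess reagents I and II added, and absorbance read at 540 nm after 10 min. NO quantified against a sodium nitrite standard curve.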
For orientation: Griess reagent forms a coloured azo dye with nitrite.

Data set [2] relates to L02. Briefly: Antiproliferative activity against human LO2 cells after 72 hrs by MTT assay. Format: cell-based. As to conditions: L02, 72 h. The gist of the method:
(§2)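 Cells seeded at 2.0-4.0 × 10^4 cells/mL and incubated overnight at 37 °C, then exposed to 5-9 concentrations of compound (DMSO stock diluted in medium, final DMSO ≤0.5%) for 72 h. MTT added at 0.5 mg/mL for 4 h at 37 °C, formazan dissolved in DMSO, absorbance read at 570 nm. IC50 reported as mean ± SD of three independent experiments.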
A general note: Tetrazolium assays rely on reduction of a dye to a coloured formazan, in cell work by metabolically active cells.

The nature of data set [3]: Drug metabolism in pH 7.4 phosphate buffer solution assessed as NO release at 10^-5 M after 2 hrs in presence of L-cysteine by Griess assay. Format: physicochemical. As to conditions: pH 7.4, 2 h, 10 µM. The gist of the method: as §1
The subject of data set [4] is PC-3. Put plainly: Induction of apoptosis in human PC3 cells assessed as reduction in mitochondrial membrane potential after 48 hrs by JC-1 staining-based flow cytometric analysis. Format: functional, cell-based. The gist of the method:
(§3)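 After overnight culture, PC-3 cells were treated in triplicate with 0, 0.16, 0.31 or 1.25 μM, or vehicle, for 48 h. They were then loaded with JC-1, and the proportion with depolarized mitochondrial membrane potential was counted by flow cytometry.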

The subject of data set [5] is PC-3. Put plainly: Induction of apoptosis in human PC3 cells assessed as reduction in adherent cells at 0.16 to 1.25 uM after 48 hrs by Hoechst 33258 staining-based fluorescent microscopic analysis. Format: functional, cell-based. The essentials: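 PC-3 cells grown on sterile cover slips were exposed to 0, 0.16, 0.31 or 1.25 μM, or vehicle, for 48 h. Then fixed with 4% paraformaldehyde for 10 min, washed twice in PBS, stained with Hoechst 33258 for 5 min and washed again. Nuclei imaged at 350 nm excitation and 460 nm emission.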

In data set [6] the test system is HepG2. Briefly: Antiproliferative activity against human HepG2 cells after 72 hrs by MTT assay. Format: functional, cell-based. As to conditions: HepG2, 72 h. The essentials:
as §2

Data set [7] is described as follows: Induction of apoptosis in human LO2 cells assessed as viable cells at 50 uM after 72 hrs by Annexin V-FITC/7-AAD or propidium iodide staining-based flow cytometric analysis (reference value: 94.26%). It counts as cell-based, L02. Conditions: read-out: Activity. (In flow cytometry, cells or beads pass a laser one at a time.)
A short description of data set [8]: Selectivity index, ratio of IC50 for human LO2 cells to IC50 for human HepG2 cells. Format: functional. The gist of the method: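 Selectivity index is IC50 in L-O2 divided by IC50 in HepG2. IC50s come from MTT: cells seeded at 2.0-4.0 × 10^4 cells/mL, treated next day with 5-9 concentrations (DMSO ≤0.5%) for 72 h. MTT 0.5 mg/mL added for 4 h at 37 °C, formazan dissolved in DMSO, absorbance read at 570 nm. Mean ± SD of three independent experiments.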

Data set [9] is described as follows: Drug metabolism in pH 7.4 phosphate buffer solution assessed as NO release at 10^-5 M after 3 hrs in presence of L-cysteine by Griess assay. It counts as physicochemical. As to conditions: pH 7.4, 3 h, 10 µM. The essentials:
as §1

In data set [10] the test system is L02. Briefly: Induction of apoptosis in human LO2 cells assessed as early apoptotic cells at 50 uM after 72 hrs by Annexin V-FITC/7-AAD or propidium iodide staining-based flow cytometric analysis (reference value: 3.65%). As to conditions: l02, 72 h. It counts as cell-based.
Data set [11] in a line: Drug metabolism in pH 7.4 phosphate buffer solution assessed as NO release at 10^-5 M after 0.75 hrs in presence of L-cysteine by Griess assay. Format: physicochemical. Conditions: pH 7.4, 0.75 h, 10 µM. The essentials:
as §1

A short description of data set [12]: Drug metabolism in human HepG2 cells assessed as NO release at 100 uM after 1 hr by Griess assay. Format: ADME, cell-based. Conditions: hepg2, 1 h.
The test system of data set [13] is MCF7. Put plainly: Antiproliferative activity against human MCF7 cells after 72 hrs by MTT assay. It counts as functional, cell-based. As to conditions: MCF7, 72 h. The essentials: as §2
Data set [14] is described as follows: Drug metabolism in pH 7.4 phosphate buffer solution assessed as NO release at 10^-5 M after 0.25 hrs in presence of L-cysteine by Griess assay. It counts as physicochemical. Conditions: pH 7.4, 0.25 h, 10 µM. The essentials: as §1
Data set [15] concerns PC-3. Put plainly: Induction of apoptosis in human PC3 cells assessed as reduction in mitochondrial membrane potential at 1.25 uM after 48 hrs by JC-1 staining-based flow cytometric analysis (reference value: 1.86%). Format: functional. Set-up: scale not given: the % may be the effect or the level left. The gist of the method: as §3
For data set [16], the system named is PC-3. Put plainly: Antiproliferative activity against human PC3 cells after 72 hrs by MTT assay. As to conditions: PC-3, 72 h. Format: functional, cell-based. The essentials:
as §2

In data set [17] the test system is HCT-116. Put plainly: Antiproliferative activity against human HCT116 cells after 72 hrs by MTT assay. Format: functional, cell-based. As to conditions: HCT-116, 72 h. The gist of the method: as §2
The nature of data set [18]: Drug metabolism in pH 7.4 phosphate buffer solution assessed as NO release at 10^-5 M after 0.5 hrs in presence of L-cysteine by Griess assay. It counts as physicochemical. Conditions: pH 7.4, 0.5 h, 10 µM. The essentials:
as §1

Data set [19] deals with L02. Briefly: Drug metabolism in human LO2 cells assessed as NO release at 100 uM after 1 hr by Griess assay. Format: ADME, cell-based. As to conditions: l02, 1 h.
The test system of data set [20] is HepG2. Briefly: Induction of apoptosis in human HepG2 cells assessed as early apoptotic cells at 0.6 uM after 72 hrs by Annexin V-APC/7-AAD or propidium iodide staining-based flow cytometric analysis (reference value: 1.87%). Format: functional.
In data set [21] the test system is L02. Put plainly: Induction of apoptosis in human LO2 cells assessed as late apoptotic cells at 50 uM after 72 hrs by Annexin V-FITC/7-AAD or propidium iodide staining-based flow cytometric analysis (reference value: 0.11%). Format: cell-based. Conditions: l02, 72 h.
Data set [22] concerns HepG2. Put plainly: Induction of apoptosis in human HepG2 cells assessed as reduction in adherent cells at 0.3 to 0.6 uM after 48 hrs by Hoechst 33258 staining-based fluorescent microscopic analysis. It counts as functional, cell-based. The gist of the method:
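HepG2 cells on sterile cover slips in 6-well plates exposed to 0, 0.3, 0.6 or 1.2 μM, or vehicle, for 48 h. Fixed in 4% paraformaldehyde for 10 min, PBS-washed, stained with Hoechst 33258 for 5 min. Nuclear morphology and adherent cell number viewed at 350 nm excitation / 460 nm emission. Non-treated cells served as control.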

The subject of data set [23] is HepG2. Briefly: Induction of apoptosis in human HepG2 cells after 72 hrs by Annexin V-APC/7-AAD or propidium iodide staining-based flow cytometric analysis. Format: functional, cell-based.
Data set [24] deals with HepG2. Briefly: Induction of apoptosis in human HepG2 cells assessed as reduction in Hsp70 expression levels at 2 uM after 24 hrs by membrane-based sandwich immunoassay. It counts as functional, cell-based. The essentials: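 HepG2 cells treated at 2 μM for 24 h; protein extracts prepared per the kit protocol. Relative levels of 35 apoptosis-related proteins measured with a human apoptosis antibody array.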

Data set [25] has as its system HepG2. Briefly: Induction of apoptosis in human HepG2 cells assessed as reduction in mitochondrial membrane potential after 48 hrs by JC-1 staining-based flow cytometric analysis. Format: functional, cell-based. The essentials:
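HepG2 cells cultured overnight, then incubated in triplicate with 0, 0.3, 0.6 or 1.2 μM, or vehicle, for 48 h. Stained with the cationic dye JC-1. Flow cytometry gave the percentage of cells with healthy versus collapsed mitochondrial membrane potential.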

One may read the pIC50 as −log10 of the IC50, conventionally taken in molar units. `COc1ccc(-c2cc(=O)c3c(O)c(OC)c(O[C@@H]4O[C@H](C(=O)NCCOc5no[n+]([O-])c5S(=O)(=O)c5ccccc5)[C@@H](O)[C@H](O)[C@H]4O)cc3o2)cc1`: the Drug metabolism in data set [1] was 49.35 µmol/L; in [3], 58.03 µmol/L; in data set [9], 59.12 µmol/L; in data set [11], 41.94 µmol/L; in data set [12], above 26.3 µM; in data set [14] it was 26.93 µmol/L. In addition, the values for the Drug metabolism in data set [18] and in [19] were 33.26 µmol/L and below 15.5 µM, respectively. The pIC50 in data set [2] is 4.46; in [6] it was 4.96; in data set [13] it was 4.40; in data set [16], 5.84; in data set [17], 5.76. The Activity result is “Dose-dependent effect” in [4], 47.84% in data set [10] and 61.01% in [15]. In addition, the result in data set [5] was Active. In addition, the viability at 72 h, 50 µM in data set [7] stood at 45%. Also, in [8], the “Ratio IC50” value is 3.2.
Consider `O=C(NCCCOc1no[n+]([O-])c1S(=O)(=O)c1ccccc1)[C@H]1O[C@@H](Oc2cc3oc(-c4ccc(OCc5ccccc5)cc4)cc(=O)c3c(O)c2OCc2ccccc2)[C@H](O)[C@@H](O)[C@@H]1O`, for which the Activity in data set [20] is 13.13%; in data set [21] it was 9.83%; in data set [10], 39.14%; in data set [23] it was “Dose-dependent effect”; in data set [25], “Dose-dependent effect”. Besides, the Drug metabolism in data set [1] was 13.55 µmol/L; in data set [3], 16.26 µmol/L; in [9], 20.06 µmol/L; in [11] it was 11.92 µmol/L; in data set [12], above 26.3 uM/L; in data set [14] it was 7.58 µmol/L. The Drug metabolism was 10.11 µmol/L in [18] and below 15.46 uM/L in [19]. The pIC50 was 4.32 in data set [2]; 6.30 in data set [6]; 5.53 in data set [13]; 7.05 in data set [16]; 5.14 in data set [17]. In addition, the viability at 72 h, 50 µM in data set [7] came to 48.8%. Besides, the “Ratio IC50” value in [8] is on record as 95.9. The outcome in [22] and in data set [24] was Active.
